IC50, Kd and Ki data for ten molecules are collected here from ChEMBL document CHEMBL1125577, “Determination of dissociation constants of high affinity (pM) human renin inhibitors: application to analogues of ditekiren (U-71,038)” (J Med Chem, 1991).

The target of experiment [1] is T1, Renin (Homo sapiens, UniProt P00797).
T1 sequence (P00797 whole entry): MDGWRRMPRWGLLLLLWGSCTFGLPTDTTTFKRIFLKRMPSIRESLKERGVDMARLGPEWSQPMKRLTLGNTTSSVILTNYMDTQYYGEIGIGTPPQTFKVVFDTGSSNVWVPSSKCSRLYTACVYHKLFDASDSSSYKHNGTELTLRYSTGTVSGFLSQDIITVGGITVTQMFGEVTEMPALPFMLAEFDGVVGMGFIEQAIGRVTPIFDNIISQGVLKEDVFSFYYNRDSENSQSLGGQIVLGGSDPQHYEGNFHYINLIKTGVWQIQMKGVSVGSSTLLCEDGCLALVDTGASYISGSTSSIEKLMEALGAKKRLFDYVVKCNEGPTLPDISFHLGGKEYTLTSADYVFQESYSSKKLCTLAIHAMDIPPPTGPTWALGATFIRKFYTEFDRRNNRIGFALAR
Description: In vitro inhibition of human renin by radio-immuno assay of angiotensin I (ANG I).

Experiment [2] in a line: The dissociation constant determined by fluorescence displacement assay. In outline:
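Unlabeled inhibitor (6.6 and 13 nM) then added for 2.5 h more, with fluorescence read before and after each addition. Kd fitted from predicted binding curves or numerical solution, as the mean of three duplicate determinations.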

The target in experiment [3] is T1, Renin. Put plainly: In vitro inhibition constants using recombinant human renin assay.

Numbered stars: 1 amine (or outer) side, 2 acyl side, 3 side chain; on linkers, the order of the positions; unused ones are H or OH. Square brackets hold non-standard residues; d marks the D form. Peptide text beside a SMILES is read from it. * marks the point of attachment. ξ: configuration not given here. X1 = CC(C)C[C@H](N[*:1])[C@@H](O)C[C@H](C(=O)[*:2])C(C)C; X2 = OC[C@H]1O[C@@H](O)[C@H](N*)[C@H](O)[C@@H]1O; NH(2-picolyl-N-oxide) = [O-][n+]1ccccc1CN*; NMeH = CN[C@@H](Cc1c[nH]cn1)C(=O)O; NHCH2(2-pyridyl) = c1ccc(CN*)nc1; Ile(3ξ) = CCC(C)[C@H](N)C(=O)O; NHC(CH2OH)3 = OCC(CO)(CO)N*; Boc = CC(C)(C)OC(=O)*; CO = O=C([*:1])[*:2]

As for `CC[C@H](C)[C@H](NC(=O)[C@@H](C[C@H](O)[C@H](CC(C)C)NC(=O)[C@H](Cc1cnc[nH]1)N(C)C(=O)[C@H](Cc1ccccc1)NC(=O)[C@@H]1CCCN1C(=O)NC(CO)(CO)CO)C(C)C)C(=O)NCc1ccccn1` ({NHC(CH2OH)3-CO}-PF[NMeH][X1]I-{NHCH2(2-pyridyl)}), at Renin [1], the IC50 (commonly the concentration needed to halve the response being measured) was 0.33 nM.
`CC[C@H](C)[C@H](NC(=O)[C@@H](C[C@H](O)[C@H](CC(C)C)NC(=O)[C@H](Cc1c[nH]cn1)NC(=O)[C@@H](Cc1ccccc1)NS(=O)(=O)c1cccc2c(N(C)C)cccc12)C(C)C)C(=O)NCc1ccccn1`: the equilibrium dissociation constant (Kd) – broadly, the equilibrium constant for the complex coming apart – in experiment [2] came out at 0.066 nM. This molecule came in with an IC50 against Renin [1] of 0.24 nM. The Ki (commonly a dissociation constant, usually derived from enzyme kinetics or from competition with a known ligand) at Renin [3] was 0.043 nM.
In experiment [2], `CCC(C)[C@H](NC(=O)[C@@H](C[C@H](O)[C@H](CC(C)C)NC(=O)[C@H](Cc1c[nH]cn1)N(C)C(=O)[C@H](Cc1ccccc1)NC(=O)[C@@H]1CCCN1C(=O)NC(CO)(CO)CO)C(C)C)C(=O)NCc1cccc[n+]1[O-]` (some centres not stated) ({NHC(CH2OH)3-CO}-PF[NMeH][X1][Ile(3ξ)]-{NH(2-picolyl-N-oxide)}) returned a dissociation constant Kd of 0.033 nM.
Take `CCC(C)[C@H](NC(=O)[C@@H](C[C@H](O)[C@H](CC(C)C)NC(=O)[C@H](Cc1cnc[nH]1)N(C)C(=O)[C@H](Cc1ccccc1)NC(=O)[C@@H]1CCCN1C(=O)NC(CO)(CO)CO)C(C)C)C(=O)NCc1cccc[n+]1[O-]` (some centres not stated) ({NHC(CH2OH)3-CO}-PF[NMeH][X1][Ile(3ξ)]-{NH(2-picolyl-N-oxide)}): inhibition on Renin [1] was half-maximal at 0.58 nM (IC50). Also, at Renin [3], the Ki turned out to be 0.051 nM.
In experiment [2], `CC[C@H](C)[C@H](NC(=O)[C@@H](C[C@H](O)[C@H](CC(C)C)NC(=O)[C@H](Cc1c[nH]cn1)N(C)C(=O)[C@H](Cc1ccccc1)NC(=O)[C@@H]1CCCN1C(=O)OC(C)(C)C)C(C)C)C(=O)NCc1cccc[n+]1[O-]` (Boc-PF[NMeH][X1]I-{NH(2-picolyl-N-oxide)}) displayed a Kd of 0.131 nM. This counts as sub-nanomolar.
In experiment [2], `CC[C@H](C)[C@H](NC(=O)[C@@H](C[C@H](O)[C@H](CC(C)C)NC(=O)[C@H](Cc1c[nH]cn1)N(C)C(=O)[C@H](Cc1ccccc1)NC(=O)[C@@H]1CCCN1C(=O)N[C@@H]1[C@H](O)[C@H](O)[C@@H](CO)O[C@H]1O)C(C)C)C(=O)NCc1cccc[n+]1[O-]` ({X2-CO}-PF[NMeH][X1]I-{NH(2-picolyl-N-oxide)}) came in with a Kd of 0.434 nM. Moreover, the IC50 on Renin [1] worked out at 1.1 nM.
Turning to `CC[C@H](C)[C@H](NC(=O)[C@@H](C[C@H](O)[C@H](CC(C)C)NC(=O)[C@H](Cc1c[nH]cn1)N(C)C(=O)[C@H](Cc1ccccc1)NC(=O)[C@@H]1CCCN1C(=O)OC(C)(C)C)C(C)C)C(=O)NCc1ccccn1` [DITEKIREN], binding in experiment [2] was characterised by a dissociation constant (Kd) of 0.04 nM. The midpoint of inhibition on Renin [1], the IC50, lay at 0.26 nM. The Ki on Renin [3] came to 0.04 nM.
For the molecule `CC[C@H](C)[C@H](NC(=O)[C@@H](C[C@H](O)[C@H](CC(C)C)NC(=O)[C@H](Cc1c[nH]cn1)N(C)C(=O)[C@H](Cc1ccccc1)NC(=O)[C@@H]1CCCN1C(=O)NC(CO)(CO)CO)C(C)C)C(=O)NCc1ccccn1` ({NHC(CH2OH)3-CO}-PF[NMeH][X1]I-{NHCH2(2-pyridyl)}), the Kd in experiment [2] came out at 0.111 nM.
As to `CC[C@H](C)[C@H](NC(=O)[C@@H](C[C@H](O)[C@H](CC(C)C)NC(=O)[C@H](Cc1cnc[nH]1)N(C)C(=O)[C@H](Cc1ccccc1)NC(=O)[C@@H]1CCCN1C(=O)OC(C)(C)C)C(C)C)C(=O)NCc1cccc[n+]1[O-]` (Boc-PF[NMeH][X1]I-{NH(2-picolyl-N-oxide)}), at Renin [1], the IC50 is 0.33 nM.
`CC[C@H](C)[C@H](NC(=O)[C@@H](C[C@H](O)[C@H](CC(C)C)NC(=O)[C@H](Cc1c[nH]cn1)N(C)C(=O)[C@H](Cc1ccccc1)NC(=O)[C@@H]1CCCN1C(=O)OC(C)(C)C)C(C)C)C(=O)NC(CO)(CO)CO` (Boc-PF[NMeH][X1]I-{NHC(CH2OH)3}) returned a Kd in experiment [2] of 0.044 nM. The molecule also gave an IC50 against Renin [1] of 0.26 nM.
